ChEMBL document CHEMBL5360580 (Eur J Med Chem, 2023)
pEC50: −log10 of the molar value.

Columns and labels:
SARS-CoV-2 [1] = experiment: Antiviral activity against SARS-CoV-2 infected in African green monkey Vero E6 cells assessed as inhibition of viral replication at 1 uM incubated for 24 hrs by IFA assay relative to control; type: functional; conditions: Severe acute respiratory syndrome coronavirus 2, Vero C1008
[2] = Selectivity index, ratio of CC50 for cytotoxicity against African green monkey Vero E6 to EC50 for antiviral activity against SARS-CoV-2 infected in African green monkey Vero E6 cells; type: toxicity, cell-based, Vero C1008; conditions: read-out: Ratio CC50/EC50
SARS-CoV-2 [3] = experiment: Antiviral activity against SARS-CoV-2 infected in African green monkey Vero E6 cells assessed as inhibition of viral replication incubated for 24 hrs by IFA assay; type: functional, organism-based; conditions: Severe acute respiratory syndrome coronavirus 2, Vero C1008, 24 h
Vero C1008 = experiment: Cytotoxicity against African green monkey Vero E6 cells assessed as reduction in cell viability measured after 48 hrs by CCK-8 assay; type: toxicity, cell-based; conditions: chlorocebus sabaeus, vero c1008, 48 h
[4] = Cmax in ICR mouse at 30 mg/kg, po measured upto 24 hrs by LC-MS/MS analysis; type: ADME, organism-based; design: dose 30 mg/kg, time < 24 hrs, route po; conditions: in vivo
Summary of the method: (§1)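 Male-unspecified ICR (CD-1) mice, N = 3 per group, were fasted 12 h. Compound in DMSO/0.5% HMPC (5/95, v/v) was given orally at 30 mg/kg or intravenously at 2.5 mg/kg. Femoral-vein blood was drawn at 0.25, 0.5, 1, 2, 4, 8 and 24 h, and serum analyte levels were measured by LC-MS/MS.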

[5] = Half life in ICR mouse at 30 mg/kg, po measured upto 24 hrs by LC-MS/MS analysis; type: ADME, organism-based; conditions: in vivo; summary of the method: as §1
[6] = Observed AUC (0 to infinity) in ICR mouse at 30 mg/kg, po measured upto 24 hrs by LC-MS/MS analysis; type: ADME, organism-based; design: dose 30 mg/kg, time < 24 hrs, route po; conditions: in vivo; summary of the method: as §1
[7] = AUClast in ICR mouse at 30 mg/kg, po measured upto 24 hrs by LC-MS/MS analysis; type: ADME, organism-based; design: dose 30 mg/kg, time < 24 hrs, route po; conditions: in vivo; summary of the method: as §1
[8] = Observed MRT (0 to infinity) in ICR mouse at 30 mg/kg, po measured upto 24 hrs by LC-MS/MS analysis; type: ADME, organism-based; conditions: in vivo; summary of the method: as §1

CC(=O)Nc1ccc(NC(=O)c2cc(Cl)ccc2O)c(Cl)c1
inhibition at 1 µM (SARS-CoV-2 [1]): < 10%

O=C(Nc1ccc(C(F)(F)F)c(Cl)c1)c1cc(Cl)c(F)cc1O
selectivity ratio [2]: 1.69
pEC50 (SARS-CoV-2 [3]): 5.57
inhibition at 1 µM (SARS-CoV-2 [1]): 95%
CC50 (Vero C1008): 4.52 µM

Oc1ccc(Cl)cc1-c1nnc(-c2ccc(C(F)(F)F)cc2)o1
inhibition at 1 µM (SARS-CoV-2 [1]): < 10%

O=C(Nc1ccc(OC(F)(F)F)cc1)c1cc(Cl)ccc1O
inhibition at 1 µM (SARS-CoV-2 [1]): 55%

O=C(Nc1ccc(C(F)(F)F)cc1Cl)c1cc(Cl)ccc1O
inhibition at 1 µM (SARS-CoV-2 [1]): 79%

Nc1ccc(NC(=O)c2cc(Cl)ccc2O)c(Cl)c1
inhibition at 1 µM (SARS-CoV-2 [1]): < 10%

O=C(Nc1ccc(C(F)(F)F)cc1)c1cc(Cl)c(F)cc1O
selectivity ratio [2]: 3.73
Cmax [4]: 452 ng/mL
pEC50 (SARS-CoV-2 [3]): 6.00
t1/2 [5]: 3.1 h
AUC [6]: 1573 ng·h/mL
inhibition at 1 µM (SARS-CoV-2 [1]): 95%
AUClast [7]: 1563 ng·h/mL
MRT [8]: 5.45 h
CC50 (Vero C1008): 3.73 µM
